Experimental data published in ChEMBL document CHEMBL1150050, “Antimutagenic agents from natural products” (J Nat Prod, 1992).
Active and inactive are the calls of the source. No cut-off for these calls is given here.

Experiments:
Salmonella typhimurium [1] = assay: Toxicity in Salmonella Typhimurium TA98 at 75 to 300 ug/plate after 48 to 72 hrs in presence of liver S-9 fraction; format: organism-based; details: salmonella enterica subsp. enterica serovar typhimurium
Procedure, shortened: (§1)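 Toxicity plates were set up with bacteria, Ames S-9 preparation and test substance, with histidine in place of 2-aminoanthracene. They were mixed with top agar and incubated 48–72 h.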

Salmonella typhimurium [2] = assay: Toxicity in Salmonella Typhimurium TA100 at 75 to 300 ug/plate after 48 to 72 hrs in presence of liver S-9 fraction; format: organism-based; details: salmonella enterica subsp. enterica serovar typhimurium; procedure, shortened: as §1
Salmonella typhimurium [3] = assay: Antimutagenic activity in Salmonella Typhimurium TA98 assessed as inhibition of 2-aminoanthracene-induced mutation at 75 ug/plate after 48 to 72 hrs by Ames assay in presence of liver S-9 fraction; format: functional, organism-based; details: Salmonella enterica subsp. enterica serovar Typhimurium
Procedure, shortened: (§2)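 Bacteria were combined with Ames S-9 metabolic activation preparation, test substance in DMSO and 2-aminoanthracene at 2.5 μg/plate, mixed with top agar and incubated 48–72 h. Mutagenicity inhibition was assessed relative to 2-aminoanthracene.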

Salmonella typhimurium [4] = assay: Antimutagenic activity in Salmonella Typhimurium TA98 assessed as inhibition of 2-aminoanthracene-induced mutation at 150 ug/plate after 48 to 72 hrs by Ames assay in presence of liver S-9 fraction; format: functional, organism-based; details: Salmonella enterica subsp. enterica serovar Typhimurium; procedure, shortened: as §2
Salmonella typhimurium [5] = assay: Antimutagenic activity in Salmonella Typhimurium TA100 assessed as inhibition of ethyl methanesulfonate-induced mutation at 300 ug/plate after 48 to 72 hrs by Ames assay in presence of liver S-9 fraction; format: functional, organism-based; details: Salmonella enterica subsp. enterica serovar Typhimurium
Salmonella typhimurium [6] = assay: Antimutagenic activity in Salmonella Typhimurium TA100 assessed as inhibition of ethyl methanesulfonate-induced mutation at 32 to 300 ug/plate after 48 to 72 hrs by Ames assay in presence of liver S-9 fraction; format: functional, Salmonella enterica subsp. enterica serovar Typhimurium; parameters: scale not given: the % may be the effect or the level left
Salmonella typhimurium [7] = assay: Toxicity in Salmonella Typhimurium TA98 at 75 to 600 ug/plate after 48 to 72 hrs in presence of liver S-9 fraction; format: organism-based; details: salmonella enterica subsp. enterica serovar typhimurium; procedure, shortened: as §1
Salmonella typhimurium [8] = assay: Toxicity in Salmonella Typhimurium TA100 at 75 to 600 ug/plate after 48 to 72 hrs in presence of liver S-9 fraction; format: organism-based; details: salmonella enterica subsp. enterica serovar typhimurium; procedure, shortened: as §1

| Compound | Activity (Salmonella typhimurium [1]) | Activity (Salmonella typhimurium [2]) | Activity (Salmonella typhimurium [3]) | Activity (Salmonella typhimurium [4]) | Activity (Salmonella typhimurium [5]) | Activity (Salmonella typhimurium [6]) [%] | Activity (Salmonella typhimurium [7]) | Activity (Salmonella typhimurium [8]) |
| --- | --- | --- | --- | --- | --- | --- | --- | --- |
| CC1(C)[C@@H](Br)CC[C@]2(C)Oc3cc(Br)c(O)cc3C[C@@H]12 | Non-toxic | Non-toxic | Active | Active | Active | 80 |  |  |
| CC1(C)[C@@H](Br)CC[C@@]2(C)Oc3cc(Br)c(O)cc3C[C@@H]12 [CYMOBARBATOL] | Non-toxic | Non-toxic | Active | Active | Active | 80 |  |  |
| CC(C)=CCC/C(C)=C/Cc1cc(O)c(Br)cc1O [CYMOPOL] |  |  |  |  |  |  | Toxic | Toxic |
